Measured values collected from several papers.
PIK3CA: Phosphatidylinositol 4,5-bisphosphate 3-kinase catalytic subunit alpha isoform (PIK3CA, Homo sapiens, UniProt P42336)
KDR: Vascular endothelial growth factor receptor 2 (KDR, Homo sapiens, UniProt P35968)
NOX5: NADPH oxidase 5 (NOX5, Homo sapiens, UniProt Q96PH1)
Histone acetyltransferase KAT6B: Histone acetyltransferase KAT6B (Homo sapiens, UniProt Q8WYB5)
DNA polymerase catalytic subunit: DNA polymerase catalytic subunit (Human cytomegalovirus, UniProt P08546)
Trpm7: Transient receptor potential cation channel subfamily M member 7 (Trpm7, Mus musculus, UniProt Q923J1)
PIK3CB: Phosphatidylinositol 4,5-bisphosphate 3-kinase catalytic subunit beta isoform (PIK3CB, Homo sapiens, UniProt P42338)

SMILES | target | test | setting | IC50 [nM]
Cc1nc(Nc2ccc3c(c2)CC(=O)N3)c2ccccc2n1 | PIK3CA | enzyme activity, inhibitor, ADP detection |  | 56
CC(=NNC(N)=S)c1ccc(Nc2nnc(-c3ccc(Cl)cc3)c3ccccc23)cc1 | KDR | cell-free assay, inhibitor |  | 375
C[C@H]1COC2=C1C(=O)C(=O)c1c2ccc2c1CCCC2(C)C | NOX5 | enzyme activity, inhibitor |  | 4300
CCOc1cccc(-c2ccccc2)c1S(=O)(=O)NC(=O)c1cc2c(C)cc(OC)cc2o1 | Histone acetyltransferase KAT6B | enzyme activity, inhibitor, TR-FRET |  | 51
Cc1coc2c1C(=O)C(=O)c1c-2ccc2c1CCCC2(C)C | NOX5 | enzyme activity, inhibitor |  | 1900
CCOc1ccc2cc(C(=O)NS(=O)(=O)c3ccccc3-c3ccccc3)oc2c1 | Histone acetyltransferase KAT6B | enzyme activity, inhibitor, TR-FRET |  | 3020
COc1cc2ncnc(Nc3ccc4c(c3)/C(=C/c3cccc(Cl)c3)C(=O)N4C)c2cc1OC | PIK3CA | enzyme activity, inhibitor, ADP detection |  | 121
O=C(/C=C/c1ccc(O)c2oc(-c3ccc(O)c(O)c3)cc12)O[C@H](Cc1ccc(O)c(O)c1)C(=O)O | YTH domain-containing protein 1 (Homo sapiens, UniProt Q96MU7) | ligand displacement, FP |  | 29000
Cc1nc(Nc2ccc3c(c2)/C(=C/c2ccccc2Cl)C(=O)N3)c2ccccc2n1 | PIK3CA | enzyme activity, inhibitor, ADP detection |  | 27.7
COc1cnc2c(cc(C(=O)NCc3ccc(Cl)cc3)c(=O)n2CC(=O)N2CC(C)(F)C2)n1 | DNA polymerase catalytic subunit | enzyme activity, inhibitor |  | 954
N#Cc1ccc(COC[C@H]2O[C@@H](n3c(NCc4ccc(Cl)c(Cl)c4)nc4c(N)ncnc43)[C@H](O)[C@@H]2O)cc1 | Trpm7 | calcium signal |  | 300
COc1ccc2[nH]c(C(=O)Nc3nc(CC(=O)O)cs3)cc2c1 | KDR | enzyme activity, inhibitor, ELISA |  | 921
Cc1nc(Nc2ccc3c(c2)C(C)(C)C(=O)N3C)c2ccccc2n1 | PIK3CB | enzyme activity, inhibitor, ADP detection |  | 182
O=C(Nc1ccccc1)Nc1ccc(Oc2nnc(-c3ccc(Cl)cc3)c3ccccc23)cc1 | KDR | cell-free assay, inhibitor |  | 195
CCCc1c(-c2ccccc2)nn(-c2ccccn2)c1O | NOX5 | enzyme activity, inhibitor |  | 2200
c1ccc2c(c1)CCC[C@H]2Nc1nc2ccccc2[nH]1 | Trpm7 | calcium signal |  | 1130
Cc1nc(Nc2ccc3c(c2)/C(=C/c2ccccc2C)C(=O)N3)c2ccccc2n1 | PIK3CA | enzyme activity, inhibitor, ADP detection |  | 45.5
CCOc1ccccc1S(=O)(=O)NC(=O)c1cc2c(OC)cc(OC)cc2o1 | Histone acetyltransferase KAT6B | enzyme activity, inhibitor, TR-FRET |  | 309
Cc1nc(Nc2ccc3c(c2)C(C)(C)C(=O)N3)c2ccccc2n1 | PIK3CA | enzyme activity, inhibitor, ADP detection |  | 195
COc1cc(C)c2cc(C(=O)NS(=O)(=O)c3ccc(C)cc3)oc2c1 | Histone acetyltransferase KAT6B | enzyme activity, inhibitor, TR-FRET |  | 262
COc1cc2ncnc(N(C)c3ccc4c(c3)/C(=C/c3cccc(Cl)c3)C(=O)N4C)c2cc1OC | PIK3CA | enzyme activity, inhibitor, ADP detection |  | > 1000
COc1cc(C)c2cc(C(=O)NS(=O)(=O)c3ccc(-c4ccccc4)cc3)oc2c1 | Histone acetyltransferase KAT6B | enzyme activity, inhibitor, TR-FRET |  | 161
Cc1nc(N(C)c2ccc3c(c2)/C(=C/c2ccccc2Cl)C(=O)N3C)c2ccccc2n1 | PIK3CB | enzyme activity, inhibitor, ADP detection |  | 117
CCOc1cccc(-c2cccc(Cl)c2)c1S(=O)(=O)NC(=O)c1cc2c(C)cc(OC)cc2o1 | Histone acetyltransferase KAT6B | enzyme activity, inhibitor, TR-FRET |  | 25
CN(C)C(=O)CN1CCN(c2cnc3c(cc(C(=O)NCc4ccc(Cl)cc4)c(=O)n3CC(=O)N3CC(C)(F)C3)n2)C1=O | DNA polymerase catalytic subunit | enzyme activity, inhibitor |  | 328
CCCOc1ccccc1S(=O)(=O)NC(=O)c1cc2c(C)cc(OC)cc2o1 | Histone acetyltransferase KAT6B | enzyme activity, inhibitor, TR-FRET |  | 61
O=c1oc(-c2cccnc2)nc2ccccc12 | Cathepsin G (CTSG, Homo sapiens, UniProt P08311) | enzyme activity, inhibitor, absorbance | pH 7.4 | 4900
